Active and inactive are the calls of the source. The rule behind the calls is not given here.
What was measured:
[1] = Cytotoxicity against human RD cells assessed as change in cell morphology by microscopic method; format: cell-based
Procedure, shortened: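 Uninfected, compound-treated RD cells were inspected by microscope. CC50 was taken from microscopically detectable alteration of cell morphology.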

[2] = test system: rhinovirus A2; test: Antiviral activity against Rhinovirus 2 after 2 to 3 days by cell based MTS assay; format: functional
[3] = test system: Enterovirus A71; test: Antiviral activity against Enterovirus 71 infected in RD cells assessed as reduction in virus-induced cytopathic effect incubated for 2 to 3 days; format: functional, cell-based
Procedure, shortened: (§1)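 RD cells seeded at 20 000/well in MEM with 2% FCS and infected with EV71. Three 8-step 1:5 dilution series from 100 μM. Incubated 2-3 days until maximal CPE, then scored for CPE reduction. EC50 is the median of three dose-response curves.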

[4] = test system: enterovirus D68; test: Antiviral activity against Enterovirus 68 after 2 to 3 days; format: functional
[5] = Selectivity index, ratio of CC50 for human RD cells to EC50 for Enterovirus 71; format: toxicity; conditions: read-out: Ratio CC50/EC50
Procedure, shortened: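 SI is CC50/EC50. CC50 is from the MTS assay on uninfected RD cells and EC50 from the EV71 CPE-reduction assay, both medians of three dose-response curves run in parallel.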

[6] = Cytotoxicity against human RD cells after 2 to 3 days by MTS method; format: cell-based
Procedure, shortened: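 Uninfected RD cells, 20 000/well in 2% FCS medium, run in parallel with the antiviral assay. Three 8-step 1:5 dilution series from 100 μM, 2-3 days. Read-out by 5% MTS, 1.5 h at 37 °C, absorbance 498 nm, as % of untreated controls. CC50 is the 50% metabolic activity point, median of 3 curves.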

[7] = Selectivity index, ratio of CC50 for human RD cells assessed as change in cell morphology to EC50 for Enterovirus 71; format: toxicity; conditions: read-out: Ratio CC50/EC50
Procedure, shortened: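 SI is CC50/EC50. CC50 is from microscopically detected morphology change in uninfected RD cells and EC50 from the EV71 CPE-reduction assay in RD cells.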

[8] = test system: Echovirus E11; test: Antiviral activity against Echovirus 11 after 2 to 3 days; format: functional; conditions: Enterovirus B
[9] = target: PI3-kinase p110-alpha/p85-alpha (Homo sapiens) (UniProt P27986+P42336); test: Inhibition of full length recombinant human N-terminal His6-tagged PI3Kalpha (1 to 1068 residues)/full length human N-terminal myc-tagged P85alpha (1 to 724 residues) expressed in Sf9 insect cells assessed as residual activity at 100 uM using PI : PS as substrate in presence of [gamma-33P]-ATP by scintillation counting method relative to control
[10] = test system: rhinovirus B14; test: Antiviral activity against Rhinovirus 14 after 2 to 3 days by cell based MTS assay; format: functional
[11] = test system: Poliovirus 1; test: Antiviral activity against Poliovirus 1 after 2 to 3 days by cell based MTS assay; format: functional; conditions: Enterovirus C
Procedure, shortened: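 Vero cells seeded at 20 000/well in MEM with 2% FCS. Three 8-step 1:5 dilution series from 100 μM, then virus, then cells; 2–3 days until maximal CPE. Read-out: 5% MTS for 1.5 h at 37°C, absorbance at 498 nm, expressed as % of untreated controls. EC50 taken as the median of 3 dose-response curves.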

[12] = Inhibition of full length recombinant His6-tagged PI4K3beta (unknown origin) expressed in Sf9 insect cells using PI : PS as substrate in presence of [gamma-33P]-ATP by scintillation counting method; parameters: species or system Homo sapiens
[13] = test system: Cystic fibrosis transmembrane conductance regulator (Homo sapiens), P13569 [F508del]; test: Potentiator activity at CFTR F508 deletion mutant (unknown origin) expressed in HEK293 cells assessed as increase in aninon permeability at 10 uM […] by YFP probe based imaging method; format: cell-based
[14] = Inhibition of full length recombinant His6-tagged PI4K3alpha (unknown origin) expressed in Sf9 insect cells assessed as residual activity at 100 uM using PI : PS as substrate in presence of [gamma-33P]-ATP by scintillation counting method relative to control; conditions: Homo sapiens
[15] = test system: Enterovirus A71; test: Antiviral activity against Enterovirus 71 infected in RD cells assessed as reduction in virus-induced cytopathic effect; format: functional, cell-based; conditions: Enterovirus A; procedure, shortened: as §1
[16] = test system: Coxsackievirus B3; test: Antiviral activity against Coxsackievirus B3 after 2 to 3 days by cell based MTS assay; format: functional; conditions: Enterovirus B
[17] = test system: Cystic fibrosis transmembrane conductance regulator (Homo sapiens), P13569 [F508del]; test: Corrector activity at CFTR F508 deletion mutant (unknown origin) expressed in HEK293 cells assessed as increase in steady-state level of F508 deletion mutant at plasma membrane at 10 uM preincubated for 24 hrs followed by compound washout by pHTomato dye based fluorescence imaging method; format: cell-based
Procedure, shortened: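 HEK293 cells were transiently transfected (Lipofectamine 2000) with F508del-CFTR-pHTomato plus co-expressed soluble eGFP, then kept 24 h at 37 °C. Next, 24 h at 30 °C with 10 μM drug. Imaging in pH 7.4 HEPES buffer, then extracellular pH shifted to ~6.5 (MES) and ~8.8 (Tris). The eGFP-normalized fluorescence rise (ΔF) estimates membrane CFTR.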

[18] = Enterovirus A, RD, read-out: EC50

Sequence of Cystic fibrosis transmembrane conductance regulator (Homo sapiens), P13569 [F508del] (P13569 as listed by the source): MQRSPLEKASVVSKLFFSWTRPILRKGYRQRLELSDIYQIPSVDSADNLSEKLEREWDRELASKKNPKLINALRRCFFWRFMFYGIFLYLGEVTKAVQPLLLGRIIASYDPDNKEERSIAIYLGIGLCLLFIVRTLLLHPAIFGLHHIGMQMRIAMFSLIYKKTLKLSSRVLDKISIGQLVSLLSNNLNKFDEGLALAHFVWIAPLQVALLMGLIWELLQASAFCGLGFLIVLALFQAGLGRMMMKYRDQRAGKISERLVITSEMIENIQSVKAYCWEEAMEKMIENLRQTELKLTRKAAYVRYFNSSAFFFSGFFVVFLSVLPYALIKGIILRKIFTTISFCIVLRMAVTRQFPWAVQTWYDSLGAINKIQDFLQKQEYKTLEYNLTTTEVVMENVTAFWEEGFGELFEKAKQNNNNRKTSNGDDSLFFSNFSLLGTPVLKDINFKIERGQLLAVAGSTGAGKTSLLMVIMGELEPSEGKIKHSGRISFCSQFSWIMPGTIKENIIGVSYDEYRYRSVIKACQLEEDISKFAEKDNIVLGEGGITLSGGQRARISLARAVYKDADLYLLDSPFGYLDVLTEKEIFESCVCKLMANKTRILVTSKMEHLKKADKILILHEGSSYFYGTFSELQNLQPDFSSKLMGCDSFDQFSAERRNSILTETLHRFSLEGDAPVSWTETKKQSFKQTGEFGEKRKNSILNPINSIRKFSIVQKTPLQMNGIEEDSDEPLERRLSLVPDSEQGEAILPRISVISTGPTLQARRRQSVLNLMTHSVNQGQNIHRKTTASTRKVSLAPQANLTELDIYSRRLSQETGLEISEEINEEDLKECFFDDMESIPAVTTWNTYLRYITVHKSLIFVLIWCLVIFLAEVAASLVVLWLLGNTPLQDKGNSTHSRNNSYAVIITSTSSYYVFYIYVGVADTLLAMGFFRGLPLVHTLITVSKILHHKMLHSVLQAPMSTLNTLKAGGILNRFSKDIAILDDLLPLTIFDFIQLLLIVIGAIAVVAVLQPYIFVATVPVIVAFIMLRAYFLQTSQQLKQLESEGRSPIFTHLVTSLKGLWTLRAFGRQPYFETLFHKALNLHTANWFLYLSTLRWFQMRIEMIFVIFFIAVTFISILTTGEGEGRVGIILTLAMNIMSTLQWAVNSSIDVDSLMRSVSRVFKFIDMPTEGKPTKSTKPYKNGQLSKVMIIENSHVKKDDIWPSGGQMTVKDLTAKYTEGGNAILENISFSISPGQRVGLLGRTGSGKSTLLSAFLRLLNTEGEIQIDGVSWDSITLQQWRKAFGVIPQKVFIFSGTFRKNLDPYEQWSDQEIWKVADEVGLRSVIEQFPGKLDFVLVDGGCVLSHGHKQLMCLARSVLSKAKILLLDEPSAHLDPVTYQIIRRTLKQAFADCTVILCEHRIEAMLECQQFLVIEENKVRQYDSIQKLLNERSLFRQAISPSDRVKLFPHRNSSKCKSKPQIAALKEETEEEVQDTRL

SMILES | EC50 [3, 18] [µM] | selectivity ratio [5] | CC50 [6] [µM] | Activity [9] [%] | IC50 ([12]; read-out: IC50) [µM] | Activity [13] | Activity [14] [%] | EC50 [3] | also measured
CC(=O)c1cccc(Nc2nc(-c3sc(NC(=O)C(C)(C)C)nc3C)cs2)c1 | 0.27 | 29.4 | 7.94 | 93 | 0.32 | inactive | 71 | – | CC50 [1]: 8.83 µM; EC50 ([2]; Rhinovirus A, read-out: EC50): 2.01 µM; EC50 ([4]; Enterovirus D, read-out: EC50): 1.38 µM; selectivity ratio [7]: 32.7; EC50 [8]: 0.72 µM; EC50 ([10]; Rhinovirus B, read-out: EC50): 4.85 µM; EC50 [11]: < 1.41 µM
CC(=O)Nc1nc(C)c(-c2csc(Nc3ccc(C(C)=O)cc3)n2)s1 | 0.68 | 8.2 | 5.59 | 100 | 3.71 | inactive | 73 | – | –
COc1ccc(Cl)cc1Nc1nnc(-c2csc(NC(=O)C(C)(C)C)n2)s1 | – | – | – | – | – | – | – | Not Active | IC50 [12]: Not Active
COc1ccc(-c2c(C)nn3c(NCCN4CCOCC4)cc(C)nc23)cc1OC | – | – | – | – | – | – | – | – | EC50 [15]: 0.73 µM
CC(=O)c1cccc(Nc2nc(-c3sc(NC(=O)NC45CC6CC(CC(C6)C4)C5)nc3C)cs2)c1 | – | – | – | – | 12.4 | – | – | Not Active | –
CC(=O)c1cccc(Nc2nc(-c3sc(NC(=O)NC4CCCCC4)nc3C)cs2)c1 | 2 | 4.4 | 8.87 | – | 1.82 | – | – | – | –
CC(=O)c1cccc(Nc2nc(-c3sc(NC(=O)Nc4ccccc4)nc3C)cs2)c1 | – | – | – | – | 7.69 | – | – | Not Active | –
CC(=O)c1cccc(Nc2nc(-c3sc(NC(=S)Nc4ccccc4)nc3C)cs2)c1 | – | – | – | – | > 50 | – | – | Not Active | –
CC(=O)Nc1nc(C)c(-c2csc(Nc3cccc(O)c3)n2)s1 | – | – | – | – | 2.63 | – | – | Not Active | –
CC(=O)c1cccc(Nc2nc(-c3sc(NC(=O)c4ccc(C)cc4)nc3C)cs2)c1 | > 55.7 | – | – | – | > 50 | – | – | – | –
CC(=O)Nc1nc(C)c(-c2c[nH]c(Nc3cccc(C(C)=O)c3)n2)s1 | > 90.2 | – | 85.7 | – | > 50 | – | – | – | CC50 [1]: 64.2 µM
CC(=O)c1cccc(Nc2nc(-c3sc(NC(=S)NC4CCCCC4)nc3C)cs2)c1 | – | – | – | – | > 50 | – | – | Not Active | –
CC(=O)Nc1nc(C)c(-c2csc(Nc3ccccc3)n2)s1 | 1.93 | 9.64 | 18.6 | 81 | 2.48 | inactive | 58 | – | –
CCC(=O)Nc1nc(C)c(-c2csc(Nc3cccc(C(C)=O)c3)n2)s1 | 0.38 | 26.6 | 10.1 | 40 | 0.27 | inactive | 72 | – | CC50 [1]: 6.37 µM; EC50 [16]: 2.16 µM; EC50 ([2]; Rhinovirus A, read-out: EC50): > 259 µM; Activity [17]: Active; EC50 [4]: Not Active; selectivity ratio [7]: 23.6; EC50 [8]: 0.97 µM; EC50 [10]: Not Active; EC50 [11]: < 1.52 µM
CC(=O)c1cccc(Nc2nc(-c3sc(NC(=O)C(F)(F)F)nc3C)cs2)c1 | 2 | 12.9 | 25.8 | 85 | 21.9 | inactive | 73 | – | CC50 [1]: 30.1 µM; EC50 [16]: 3.87 µM; EC50 ([2]; Rhinovirus A, read-out: EC50): 10.6 µM; selectivity ratio [7]: 15; EC50 [8]: 3.51 µM; EC50 ([10]; Rhinovirus B, read-out: EC50): 10.6 µM; EC50 [11]: 2.86 µM
CC(=O)c1cccc(Nc2nc(-c3sc(NC(=O)c4ccc(I)cc4)nc3C)cs2)c1 | > 44.6 | – | – | – | > 50 | – | – | – | –
CC(=O)Nc1cccc(NC(=S)Nc2cccc(C(C)=O)c2)c1 | – | – | – | – | – | – | – | Not Active | IC50 [12]: Not Active
COc1cccc(Nc2nc(-c3sc(NC(C)=O)nc3C)cs2)c1 | 1.2 | 5.9 | 9.17 | 51 | 1.55 | inactive | 71 | – | –
CC(=O)c1cccc(NC(=S)Nc2cccc(NC(=O)C(C)(C)C)c2)c1 | – | – | – | – | – | – | – | Not Active | IC50 [12]: Not Active
CC(=O)c1cccc(Nc2nc(-c3sc(NC(=O)c4ccccc4)nc3C)cs2)c1 | 0.51 | 11.3 | 5.75 | 54 | 18.9 | inactive | 81 | – | CC50 [1]: 11.8 µM; EC50 [16]: 2.19 µM; EC50 ([2]; Rhinovirus A, read-out: EC50): 2.05 µM; Activity [17]: Active; EC50 [4]: Not Active; selectivity ratio [7]: 23.1; EC50 [8]: 1.77 µM; EC50 ([10]; Rhinovirus B, read-out: EC50): > 230 µM; EC50 [11]: 2.23 µM
CC(=O)Nc1nc(C)c(-c2csc(Nc3cccc(C(C)=O)c3)n2)s1 | 0.92 | 17.9 | 16.5 | 37 | 0.48 | inactive | 52 | – | CC50 [1]: 9.73 µM; EC50 [16]: 2.17 µM; EC50 [2]: Not Active; EC50 [4]: Not Active; selectivity ratio [7]: 10.6; EC50 [8]: 1.57 µM; EC50 ([10]; Rhinovirus B, read-out: EC50): > 268 µM; EC50 [11]: 3.09 µM
CCC(=O)Nc1nc(C)c(-c2csc(Nc3ccc(N(C)C)cc3)n2)s1 | 8.58 | 6 | 51.6 | – | 50 | – | – | – | CC50 [1]: 142 µM
CC(=O)c1cccc(Nc2nc(-c3sc(NC(=O)NCc4ccc(Cl)cc4)nc3C)cs2)c1 | 4.77 | 4.4 | 20.9 | – | 3.95 | – | – | – | –
COc1ccc(Cl)cc1Nc1nnc(-c2csc(NC(=O)C(C)(C)C)n2)o1 | – | – | – | – | – | – | – | Not Active | IC50 [12]: Not Active

Reference: ChEMBL document CHEMBL3997800, “Discovery of Multitarget Agents Active as Broad-Spectrum Antivirals and Correctors of Cystic Fibrosis Transmembrane Conductance Regulator for Associated Pulmonary Diseases” (J Med Chem, 2017)
